Experimental data from article PMC10520345 (Current Research in Microbial Sciences, 2023).

Experiments:
CV-A7 = test: Plaque reduction assay, CV-A7; assay type: cell-based, Coxsackievirus A7; details: read-out: IC50 against CV-A7 in plaque reduction assay
Procedure, shortened: (§1)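 Confluent RD or Vero monolayers were infected with coxsackievirus for 1 h. The inoculum was replaced by DMEM overlay with 1.2% Avicel, 2% FBS and varying test compound concentrations. After 2–3 days, plaques were fixed with 4% formaldehyde, stained with 0.5% crystal violet and counted, and IC50 was calculated. Data are means ± SD.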

CV-A10 [1] = test: Plaque reduction assay, CV-A10 in Vero cells; assay type: cell-based, Coxsackievirus A10; details: read-out: IC50 against CV-A10 in plaque reduction assay
Procedure, shortened: as §1

CV-A10 [2] = test: Plaque reduction assay, CV-A10 in RD cells; assay type: cell-based, Coxsackievirus A10; details: read-out: IC50 against CV-A10 in plaque reduction assay
Procedure, shortened: as §1

CV-A6 = test: Plaque reduction assay, CV-A6; assay type: cell-based, Coxsackievirus A6; details: read-out: IC50 against CV-A6 in plaque reduction assay
Procedure, shortened: as §1

CV-A16 = test: Plaque reduction assay, CV-A16; assay type: cell-based, Coxsackievirus A16; details: read-out: IC50 against CV-A16 in plaque reduction assay
Procedure, shortened: as §1

## CC(C)C[C@H](NC(=O)OCc1ccccc1)C(=O)N[C@@H](CC1CCNC1=O)C(O)S(=O)(=O)O (some centres unmarked) [GC376]
CV-A7
  IC50: 210 ± 50 nM
CV-A10 [1]
  IC50: 1690 ± 620 nM
CV-A10 [2]
  IC50: 240 ± 40 nM
CV-A6
  IC50: 220 ± 20 nM
CV-A16
  IC50: 180 ± 20 nM
